# According to PubChem BioAssay:
# Calls of active or inactive are those of the source.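 How the source made its calls, unless noted: active means GFP response above 150% of the DMSO level; inconclusive means fewer than 70 events counted for a yeast strain; inactive means the rest.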
# What was measured:
# [1] = hit retest on RPL19A-GFP reporter strain – cell-based, S. cerevisiae, flow cytometry, cherry picks, mother/daughter gates, confirmation (AID 2270;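 active means GFP response below 50% of the DMSO control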); conditions: 3 h, at 10 µM, stronger effect = lower value, 100 = same GFP as DMSO wells
# [2] = yeast TOR pathway reporter LAP4-GFP change – cell-based, cherry picks, flow cytometry, mother/daughter gates, confirmation (AID 2271;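 active means GFP response above 150% of the DMSO control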;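 further: ratio of sample to DMSO plate mean so 100% equals DMSO level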); conditions: S. cerevisiae LAP4-GFP strain, 3 h, at 10 µM, stronger effect = higher value, 100 means same as DMSO control
# Summary of the method: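 Test system: GFP-fusion yeast strain. Medium: synthetic complete (SC) yeast growth medium. Timing: 3 h treatment at 30 °C with rotation. Measured by: GFP by flow cytometry. Control set: positive rapamycin (400 ng/mL), negative DMSO.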
# [3] = TOR pathway reporter MEP2-GFP, retest of hits – S. cerevisiae, flow cytometry GFP, cherry picks, confirmation (AID 2272;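 active means GFP response above 150% of the DMSO control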;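 further: ratio of well signal to plate DMSO mean so 100% equals DMSO level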); conditions: S. cerevisiae MEP2-GFP strain, 3 h, at 10 µM, stronger effect = higher value
# [4] = yeast AGP1-GFP fluorescence change, single-dose – cell-based, flow cytometry, S. cerevisiae, cherry picks, confirmation (AID 2273);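 further: median GFP channel fluorescence over the whole cell population gate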; conditions: S. cerevisiae AGP1-GFP strain, 3 h, at 10 µM
# [5] = TOR pathway CIT2 reporter hit retest – S. cerevisiae, GFP fusion, cherry picks, mother/daughter gates, confirmation (AID 2274); conditions: S. cerevisiae CIT2-GFP strain, flow cytometry, 3 h, at 10 µM, stronger effect = higher value
# [6] = measured here: daughter cell gate
# [7] = measured here: mother cell gate
# [8] = measured here: daughter cell gate response
# [9] = measured here: mother cell gate response
SMILES,GFP response vs DMSO [1],"GFP response vs DMSO [1, 6] [%]","GFP response vs DMSO [1, 7] [%]",GFP response relative to DMSO [2],"GFP response relative to DMSO [2, 8] [%]","GFP response relative to DMSO [2, 9] [%]",GFP response vs DMSO [3],"GFP response, % of DMSO [4]","GFP response, % of DMSO [5]","GFP response, % of DMSO [5, 6] [%]","GFP response, % of DMSO [5, 7] [%]"
O=C(Nc1ccc(Cl)cc1Cl)c1cccc(N2C(=O)C=CC2=O)c1,76.5% (inactive),70.3,65.5,204% (active),123,179,111% (inactive),99.1% (inactive),96.9% (inactive),105,80.7
COC(=O)Nc1ccc2c(c1)N(C(=O)CCN1CCN3CCCC3C1)c1ccccc1CC2 (configuration not stated),102% (inactive),101,102,96.2% (inactive),97.2,99.3,104% (inactive),106% (inactive),104% (inactive),99.7,105
COc1ccc(N2CCN(C(=O)c3ccc(OCC4CCCO4)cc3)CC2)cc1 (configuration not stated),99.2% (inactive),98.8,98.3,99.5% (inactive),101,98.4,99% (inactive),99.8% (inactive),100% (inactive),101,99.3
Cc1cccn2c(=O)c(/C=C(\C#N)C(N)=O)c(N3CCN(Cc4ccc5c(c4)OCO5)CC3)nc12,101% (inactive),101,102,101% (inactive),103,101,101% (inactive),100% (inactive),110% (inactive),110,112
Oc1c(C(Nc2cccc(C(F)(F)F)c2)c2ccncc2)ccc2cccnc12 (configuration not stated),105% (inactive),104,102,135% (inactive),120,136,112% (inactive),94% (inactive),99.3% (inactive),102,94.5
O=C1Nc2ccccc2/C1=C\C(=O)c1ccccc1,99% (inactive),96.4,91.9,228% (active),180,236,128% (inactive),103% (inactive),109% (inactive),110,104
O=C(O)COc1c(-c2ccc(Cl)cc2)oc2ccccc2c1=O,97% (inactive),95.4,97.9,99.2% (inactive),99.2,99.3,102% (inactive),96% (inactive),96.9% (inactive),97.2,96.1
CN(C)c1ccc(/C=N/NC(=O)c2ccc(Cl)cc2)cc1,98% (inactive),97,97.4,102% (inactive),97.9,103,102% (inactive),100% (inactive),97.8% (inactive),98.3,95.6
O=C(O)c1ccc2ccc3ccccc3c2c1,96.6% (inactive),94.2,95,99.5% (inactive),97.5,98.4,96.8% (inactive),105% (inactive),122% (inactive),121,121
Cc1ccc(S(=O)(=O)c2ccc([N+](=O)[O-])cn2)cc1,93.2% (inactive),99.5,84.5,185% (active),156,177,139% (inactive),115% (inactive),103% (inactive),114,93.4
O=C(c1ccccc1)N1CCN(c2ccccc2F)CC1,101% (inactive),102,99.6,105% (inactive),104,96.4,103% (inactive),99.1% (inactive),95.8% (inactive),97.6,90.4
COc1cc(NC(=O)c2ccc(C)cc2C)ccc1NC(=O)c1cc2ccccc2o1,97.1% (inactive),95.9,94.4,97.7% (inactive),97.5,95.4,106% (inactive),105% (inactive),97.2% (inactive),101,97.1
COc1ccc(C(=O)c2no[n+]([O-])c2C(=O)c2ccc(OC)cc2)cc1,90.1% (inactive),83.3,86.6,149% (inactive),134,153,94.1% (inactive),92.9% (inactive),82.6% (inactive),77.1,73.6
Cc1cccc(CSc2cccc3cccnc23)c1,92.3% (inactive),91.3,92.1,130% (inactive),125,132,97.2% (inactive),89.1% (inactive),88.9% (inactive),90.5,85.9
C/C(=N\NC(=O)c1cccc(Cl)c1)c1cccc(NC(=O)C(C)C)c1,96.2% (inactive),98.1,95.6,92.9% (inactive),94.4,92.3,103% (inactive),99.8% (inactive),100% (inactive),99.3,103
COc1ccc(-c2cc(C(F)(F)F)nc(N3CCOCC3)n2)cc1OC,100% (inactive),100,98.4,101% (inactive),101,102,126% (inactive),99.5% (inactive),110% (inactive),114,109
COc1ccc(CCNC2=C(Cl)C(=O)N(CCc3ccccc3)C2=O)cc1OC,101% (inactive),102,102,103% (inactive),105,103,102% (inactive),97.4% (inactive),107% (inactive),99.7,103
CNC(=O)/C(C#N)=C/c1c(N(Cc2ccccc2)Cc2ccccc2)nc2ccccn2c1=O,97.3% (inactive),98.1,96.9,100% (inactive),99,101,93.1% (inactive),104% (inactive),100% (inactive),101,99.3
Cc1nc2ccc(Br)cn2c1C(=O)N/N=C\c1ccccc1Cl,95.4% (inactive),95.6,96.6,94.1% (inactive),94.4,96.1,96.2% (inactive),98% (inactive),99.7% (inactive),99.1,99.7
Cc1cccc(NC(=O)c2nc(S(=O)(=O)Cc3ccccc3)ncc2Cl)c1,93.1% (inactive),92.7,91.4,136% (inactive),128,137,108% (inactive),116% (inactive),93.1% (inactive),88.7,90.4
O=S(=O)(c1ccccc1)N1N=C(c2cccs2)CC1c1ccc(Br)cc1 (configuration not stated),98% (inactive),99.4,98.4,97.9% (inactive),99.2,97.2,102% (inactive),98.3% (inactive),98.3% (inactive),97.2,97.3
O=C(NC(=S)NNC(=O)c1cnccn1)c1ccc(F)cc1,110% (inactive),91.7,105,259% (active),234,254,104% (inactive),92.4% (inactive),99.1% (inactive),96.5,92.3
CCCc1[nH]nc2c1C(c1ccc(O)c(OC)c1)C(C#N)=C(N)O2 (configuration not stated),103% (inactive),101,103,92.6% (inactive),94.1,93.1,107% (inactive),97.6% (inactive),103% (inactive),101,103
Cc1cc(Cl)ccc1N=c1ssnc1Cl,92.2% (inactive),94.2,86.5,133% (inactive),114,145,109% (inactive),97.3% (inactive),102% (inactive),103,101
COc1ccc(S(=O)(=O)NCC(=O)N(CC(=O)NCc2ccco2)Cc2ccc(F)cc2)cc1,100% (inactive),98.8,101,99.5% (inactive),99.1,100,99% (inactive),103% (inactive),103% (inactive),105,101
O=[N+]([O-])c1cnc(Sc2ccncn2)s1,102% (inactive),105,99.2,166% (active),148,182,141% (inactive),111% (inactive),113% (inactive),124,102
COc1cccc(C(=O)Nc2ccc(C)cc2)c1,100% (inactive),99.9,100,101% (inactive),99.2,101,102% (inactive),91.2% (inactive),107% (inactive),106,106
